Assays:
B1 bradykinin receptor = molecular target: T1, B1 bradykinin receptor (Rattus norvegicus, UniProt P97583); test: Antagonistic activity against Bradykinin receptor B1 of rat ileum longitudinal smooth muscle.
T1 sequence (P97583 whole entry): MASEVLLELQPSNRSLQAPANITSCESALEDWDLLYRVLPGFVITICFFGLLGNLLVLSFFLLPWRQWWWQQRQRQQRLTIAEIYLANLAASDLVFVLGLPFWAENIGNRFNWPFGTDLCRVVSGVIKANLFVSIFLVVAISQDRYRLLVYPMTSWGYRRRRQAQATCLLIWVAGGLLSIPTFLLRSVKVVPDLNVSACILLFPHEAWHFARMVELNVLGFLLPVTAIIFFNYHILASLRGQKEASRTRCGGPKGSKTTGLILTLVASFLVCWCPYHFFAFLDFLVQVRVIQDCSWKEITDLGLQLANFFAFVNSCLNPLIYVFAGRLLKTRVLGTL
Procedure, shortened: (§1)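 Rat ileum longitudinal muscle-myenteric plexus strips in oxygenated (95% O2/5% CO2) Krebs with indomethacin, guanethidine (3 μM each), chlorpheniramine, atropine (1 μM each). Cumulative desArg9-BK curves with thiorphan, bestatin, captopril (1 μM each); antagonist given 15 min before repeat curve at 1–10 μM. Contraction read-out; pA2 (dose ratio 2), mean ± SE of 4–15 experiments.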

B2 bradykinin receptor = molecular target: T2, B2 bradykinin receptor (Cavia porcellus, UniProt O70526); test: Antagonistic activity against Bradykinin receptor B2 of guinea pig ileum longitudinal smooth muscle.
T2 sequence (O70526 whole entry): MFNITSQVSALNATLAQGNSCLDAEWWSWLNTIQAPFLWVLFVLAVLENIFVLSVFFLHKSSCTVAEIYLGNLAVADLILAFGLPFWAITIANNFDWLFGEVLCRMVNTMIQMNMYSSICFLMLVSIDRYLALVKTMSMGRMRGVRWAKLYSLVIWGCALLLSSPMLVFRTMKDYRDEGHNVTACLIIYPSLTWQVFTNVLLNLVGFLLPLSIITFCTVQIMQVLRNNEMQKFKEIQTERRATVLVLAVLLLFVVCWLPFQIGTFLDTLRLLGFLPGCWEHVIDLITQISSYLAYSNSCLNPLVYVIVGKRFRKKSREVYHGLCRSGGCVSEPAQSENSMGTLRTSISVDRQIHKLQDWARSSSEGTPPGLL
Procedure, shortened: as §1, with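 “Guinea pig” for “Rat”, “BK” for “desArg9-BK”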

Kd (B1 bradykinin receptor) [nM] | Kd (B2 bradykinin receptor) [nM] | SMILES
19.9 | 6.31 | N=C(N)NCCC[C@@H](N)C(=O)N[C@@H](CCCNC(=N)N)C(=O)N1CCC[C@H]1C(=O)N1CC(O)C[C@H]1C(=O)NCC(=O)N[C@H](C(=O)N[C@@H](CO)C(=O)N[C@@H](C(=O)N1C(C(=O)N[C@H](CCCNC(=N)N)C(=O)O)C[C@@H]2CCCC[C@@H]21)C1Cc2ccccc2C1)C1Cc2ccccc2C1 (some centres undefined) [B-9430]
7.94 | 3160 | N=C(N)NCCC[C@H](NC(=O)[C@H](CCCCN)NC(=O)[C@@H](N)CCCCN)C(=O)N1CCC[C@H]1C(=O)N1CC(O)C[C@H]1C(=O)NCC(=O)N[C@H](C(=O)N[C@@H](CO)C(=O)N[C@@H](C(=O)N1C(C(=O)O)C[C@@H]2CCCC[C@@H]21)C1Cc2ccccc2C1)C1Cc2ccccc2C1 (some centres undefined) [B-9858]

Source: BindingDB's records for doi:10.1021/jm980495r (Institute of Mutagenesis and Differentiation, 1999)
